target: T1, Hexokinase-4 (Homo sapiens) (UniProt P35557); assay: Activity of recombinant human pancreatic glucokinase assessed as glucose half-maximal saturation concentration
T1 sequence (whole entry): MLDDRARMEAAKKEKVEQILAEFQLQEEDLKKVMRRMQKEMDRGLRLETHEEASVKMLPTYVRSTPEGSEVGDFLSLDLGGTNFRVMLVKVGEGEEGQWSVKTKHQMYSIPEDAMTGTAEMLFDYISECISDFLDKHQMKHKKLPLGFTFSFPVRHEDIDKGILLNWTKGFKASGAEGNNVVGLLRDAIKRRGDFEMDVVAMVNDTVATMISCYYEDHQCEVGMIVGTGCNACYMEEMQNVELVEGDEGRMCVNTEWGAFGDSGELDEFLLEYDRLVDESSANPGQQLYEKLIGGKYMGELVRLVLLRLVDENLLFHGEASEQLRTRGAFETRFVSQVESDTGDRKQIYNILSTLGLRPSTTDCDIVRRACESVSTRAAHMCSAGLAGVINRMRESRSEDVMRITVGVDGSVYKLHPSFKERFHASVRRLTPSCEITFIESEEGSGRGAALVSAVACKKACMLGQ
In short: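 Purified recombinant human pancreatic glucokinase coupled enzymatic assay, compounds in DMSO. Buffer: HEPES pH 7.4, KCl, MgCl2, DTT, ATP, NADP, G6PDH. Half-saturation glucose concentration S0.5 was reported. Values are means of three duplicate runs.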

SMILES	S50 [mM]
Cc1cccnc1-c1cc(Oc2ccc(S(C)(=O)=O)cc2)cc(C(=O)Nc2ccn(C)n2)c1	3.89
Cc1cccnc1-c1cc(Oc2ccc(S(C)(=O)=O)cc2)cc(C(=O)Nc2nc(CN3CCNCC3)cs2)c1	3.08
Cc1cccnc1-c1cc(Oc2ccc(S(C)(=O)=O)cc2)cc(C(=O)Nc2nccs2)c1	2.01
Cc1cccnc1-c1cc(Oc2ccc(S(C)(=O)=O)cc2)cc(C(=O)Nc2nc(CN3CCOCC3)cs2)c1	3.24
Cc1cccnc1-c1cc(Oc2ccc(S(C)(=O)=O)cc2)cc(C(=O)Nc2nc(CN3CCN(C)CC3)cs2)c1	3.44
COCCOCn1ccc(NC(=O)c2cc(Oc3ccc(S(C)(=O)=O)cc3)cc(-c3ncccc3C)c2)n1	2.33
Cc1cccnc1-c1cc(Oc2ccc(S(C)(=O)=O)cc2)cc(C(=O)Nc2ccn(CCN3CCOCC3)n2)c1	3.54
Cc1cccnc1-c1cc(Oc2ccc(S(C)(=O)=O)cc2)cc(C(=O)Nc2ncc(F)s2)c1	1.95

More lines, now with the values ahead:

S50 [mM]	SMILES
4.51	CCCNCc1csc(NC(=O)c2cc(Oc3ccc(S(C)(=O)=O)cc3)cc(-c3ncccc3C)c2)n1
5.79	CCN(CC)Cc1csc(NC(=O)c2cc(Oc3ccc(S(C)(=O)=O)cc3)cc(-c3ncccc3C)c2)n1
2.27	COCC(C)NCc1csc(NC(=O)c2cc(Oc3ccc(S(C)(=O)=O)cc3)cc(-c3ncccc3C)c2)n1 (centres undefined)
4.56	COCCN(C)Cc1csc(NC(=O)c2cc(Oc3ccc(S(C)(=O)=O)cc3)cc(-c3ncccc3C)c2)n1
4.35	CCNC(=O)Cc1csc(NC(=O)c2cc(Oc3ccc(S(C)(=O)=O)cc3)cc(-c3ncccc3C)c2)n1
5.43	COCCN(CCOC)Cc1csc(NC(=O)c2cc(Oc3ccc(S(C)(=O)=O)cc3)cc(-c3ncccc3C)c2)n1
0.57	COC(CNCc1csc(NC(=O)c2cc(Oc3ccc(S(C)(=O)=O)cc3)cc(-c3ncccc3C)c2)n1)OC
2.21	C#CCNCc1csc(NC(=O)c2cc(Oc3ccc(S(C)(=O)=O)cc3)cc(-c3ncccc3C)c2)n1
3.98	Cc1cccnc1-c1cc(Oc2ccc(S(C)(=O)=O)cc2)cc(C(=O)Nc2nc(CNC(C)C)cs2)c1
1.78	Cc1cccnc1-c1cc(Oc2ccc(S(C)(=O)=O)cc2)cc(C(=O)Nc2nc(CC(=O)NC3CC3)cs2)c1

tested on: Mus musculus; assay: Antidiabetic activity in po dosed C57BL/J6 mouse assessed as reduction of glucose AUC preincubated for 30 mins followed by glucose challenge measured after 30 to 180 mins by oral glucose tolerance test

SMILES	Activity
COCCOCn1ccc(NC(=O)c2cc(Oc3ccc(S(C)(=O)=O)cc3)cc(-c3ncccc3C)c2)n1	Dose-dependent effect

Source: ChEMBL document CHEMBL3232870, “Discovery of 3-(4-methanesulfonylphenoxy)-N-[1-(2-methoxy-ethoxymethyl)-1H-pyrazol-3-yl]-5-(3-methylpyridin-2-yl)-benzamide as a novel glucokinase activator (GKA) for the treatment of type 2 diabetes mellitus” (Bioorg Med Chem, 2014)
